Measured values from different studies.
Protocols differ between the studies behind these lines.

| SMILES | host | matrix | route | dose | notes | half-life [h] |
| --- | --- | --- | --- | --- | --- | --- |
| N#C[C@@]12C[C@@H]1[C@@H](n1cnc3c(N[C@@H](C4CCC4)C4CC4)nc(I)nc31)[C@H](O)[C@@H]2O | male Wistar rat | plasma | oral | 3 mg/kg | – | 4.3 |
| O=C(C=Cc1ccccc1)Nc1cc(-c2ccnc(N3CCC(O)CC3)c2)ccn1 | female Sprague-Dawley rat | plasma | oral | 50 mg/kg | – | 0.48 |
| C/C(=N\c1ccc(O)cc1)c1cc2ccccc2n1C | male Sprague-Dawley rat | plasma | intravenous | 5 mg/kg | single dose | ~4.5 |
| COc1ccc2cc3n(c(=O)c2c1OC)CCc1cc2c(cc1-3)OCO2 | male Sprague-Dawley rat | blood | oral | 50 mg/kg | – | 1.57 |
| O=C1CC[C@H](N2Cc3cc(N4CCN(CC5CCN(c6ccc([C@@H]7c8ccc(O)cc8CC[C@@H]7c7ccccc7)cc6)CC5)CC4)ccc3C2=O)C(=O)N1 | female Sprague-Dawley rat | plasma | oral | 20 mg/kg | fed | 6.38 |
| Nc1ccc(/C=C/C(=O)NCc2cc3cc(-c4ccc(C(=O)N5CCC(F)(F)CC5)cc4)cc(-c4ccc(F)cc4)c3o2)cn1 | rat | plasma | oral | 3 mg/kg | – | 4.59 |
| CC1(CN)CCN(c2cnc3c(Sc4ccncc4Cl)n[nH]c3n2)CC1 | male Sprague-Dawley rat | plasma | intravenous | 2 mg/kg | – | 0.935 |
| O=c1cc(-c2ccc(O)c(O)c2)oc2cc(O)cc(O)c12 | male Sprague-Dawley rat | plasma | oral | 30 mg/kg | – | 2.2 |
| CC(=Nc1ccc(N=Cc2cnccn2)cc1)N(C)C | male Sprague-Dawley rat | plasma | oral | 200 mg/kg | – | 7.79 |
